Measurements: ChEMBL document CHEMBL4715860 (J Med Chem, 2020)
The source made the active and inactive calls. No cut-off for these calls is given here.

Legend:
[1] = Inhibition of mTORC1 in human A2058 cells assessed as reduction in RPS6 phosphorylation at S235/236 residue incubated for 1 hrs by Western blot analysis; assay type: cell-based; settings: A2058, 1 h
Outline: (§1)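 A2058 cells grown 24 h at 37 °C, then exposed to inhibitor or DMSO for 1 h. Cells were PFA-fixed and stained for pPKB Ser473 or pS6 Ser235/236 by in-cell western with IR-dye secondary antibodies. Signal normalized to tubulin and to DMSO. IC50 from a 7-point (triplicate) or 11-point (duplicate) 1:2 series.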

[2] = Inhibition of mTOR2 in human A2058 cells assessed as reduction in PKB/Akt phosphorylation at Ser473 incubated for 1 hr by Western blot analysis; assay type: cell-based; settings: A2058, 1 h; outline: as §1
[3] = biological target: PI3-kinase p110-alpha/p85-alpha (Homo sapiens, UniProt P42336); assay: Inhibition of alexa fluor 647-labeled kinase tracer 314 binding to recombinant human N-terminal His-tagged p110alpha/p85alpha expressed in baculovirus expression system measured after 60 mins by LanthaScreen TR-FRET assay relative to control
[4] = biological target: Serine/threonine-protein kinase mTOR (Homo sapiens, UniProt P42345); assay: Inhibition of alexa fluor 647-labeled kinase tracer 314 binding to recombinant human N-terminal GST-tagged mTOR (1360 to 2549 residues) expressed in baculovirus expression system measured after 60 mins by TR-FRET based LanthaScreen Eu kinase binding assay
[5] = Metabolic stability in Beagle dog hepatocytes assessed as half-life at 5 uM incubated for 3 hrs by LC-MS analysis; assay type: ADME, cell-based, Canis lupus familiaris, Hepatocyte
Outline: (§2)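 Cryopreserved primary hepatocytes in suspension from CD-1 mouse, Sprague-Dawley rat, Beagle dog and human. Compound at 5 μM final (from 10 mM DMSO stock). Samples taken at 0, 15, 60, 90 and 180 min and quenched with ACN plus internal standard. Parent quantified by LC-MS. Hepatocyte-free medium incubations served as negative control; 7-ethoxycoumarin as positive control. Duplicate; CLint per 10^6 cells and t1/2.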

[6] = Metabolic stability in CD1 mouse hepatocytes assessed as half-life at 5 uM incubated for 3 hrs by LC-MS analysis; assay type: ADME, cell-based, Hepatocyte; outline: as §2
[7] = Metabolic stability in Sprague-Dawley rat hepatocytes assessed as half-life at 5 uM incubated for 3 hrs by LC-MS analysis; assay type: ADME, cell-based, Hepatocyte; outline: as §2
[8] = Metabolic stability in human hepatocytes assessed as half-life at 5 uM incubated for 3 hrs by LC-MS analysis; assay type: ADME, cell-based, Hepatocyte
Outline: as §2, with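 “stock).” for “stock). Samples taken at 0, 15, 60, 90 and 180 min and quenched with ACN plus internal standard.”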

[9] = Substrate activity at human P-glycoprotein stably expressed in MDCK cells at 1 uM measured after 5 to 20 mins by UPLC-MS/MS analysis; assay type: ADME, cell-based; settings: time 5-20 min
Outline: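 CRISPR canine-MDR1-knockout MDCKII cells stably expressing human MDR1, with the knockout parent line as control. Cells grown 5 days on TransWell filters and preincubated in HBSS 30 min at 37 °C. Compound at 1 μM added apical or basolateral. Receiver sampled at 5, 10 and 20 min; UPLC-MS/MS.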

[10] = AUC (0 to 8 hrs) in male Sprague-Dawley rat plasma at 5 mg/kg, po; assay type: ADME, organism-based; design: time < 8 hr, route oral, dose 5 mg/kg
Outline: (§3)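 Male Sprague Dawley rats, single oral dose of 5 mg/kg. Plasma and brain concentrations measured over 8 h, n = 3, mean ± SEM; AUC0−8 computed from the time course.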

[11] = AUC (0 to 8 hrs) in male Sprague-Dawley rat brain at 5 mg/kg, po; assay type: ADME, organism-based; design: time < 8 hr, route oral, dose 5 mg/kg; settings: in vivo; outline: as §3
[12] = Elimination half life in C57BL/6J mouse brain at 25 mg/kg, po administered as single dose by mass spectrometry based UHPLC analysis; assay type: ADME, organism-based; settings: read-out: beta t1/2 (converted)
Outline: (§4)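 One oral dose of 25 mg/kg to female C57BL/6J mice. Plasma and brain concentrations followed over time, n = 3 per time point (mean).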

[13] = Tmax in C57BL/6J mouse plasma at 25 mg/kg, po administered as single dose by mass spectrometry based UHPLC analysis; assay type: ADME, organism-based
Outline: (§5)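 Female C57BL/6J mice given a single oral dose of 25 mg/kg. Plasma and brain levels followed over time (n = 3 per time point, mean). Tmax is the time of maximal concentration.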

[14] = Tmax in C57BL/6J mouse brain at 25 mg/kg, po administered as single dose by mass spectrometry based UHPLC analysis; assay type: ADME, organism-based; outline: as §5
[15] = Elimination half life in C57BL/6J mouse plasma at 25 mg/kg, po administered as single dose by mass spectrometry based UHPLC analysis; assay type: ADME, organism-based; settings: read-out: beta t1/2 (converted); outline: as §4
[16] = AUC (0 to 8 hrs) in C57BL/6J mouse plasma at 25 mg/kg, po administered as single dose by mass spectrometry based UHPLC analysis; assay type: ADME, organism-based; design: time < 8 hr, route oral, dose 25 mg/kg; outline: as §4
[17] = Cmax in C57BL/6J mouse brain at 25 mg/kg, po administered as single dose by mass spectrometry based UHPLC analysis; assay type: ADME, organism-based; design: route oral, dose 25 mg/kg; outline: as §4
[18] = Clearance in C57BL/6J mouse plasma at 25 mg/kg, po administered as single dose by mass spectrometry based UHPLC analysis; assay type: ADME, organism-based; outline: as §4
[19] = AUC (0 to 8 hrs) in C57BL/6J mouse brain at 25 mg/kg, po administered as single dose by mass spectrometry based UHPLC analysis; assay type: ADME, organism-based; design: time < 8 hr, route oral, dose 25 mg/kg; outline: as §4
Mus musculus [20] = assay: In vivo inhibition of PI3Kalpha in C57BL/6J mouse assessed as increase in plasma glucose concentration at 25 mg/kg, po measured after 8 hrs by glucoseoxidase-peroxide coupled colorimetric assay; assay type: functional, organism-based
Outline: (§6)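 Female C57BL/6J mice given one oral dose (25 mg/kg); plasma insulin and glucose monitored over time, mean ± SEM.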

Mus musculus [21] = assay: In vivo inhibition of PI3Kalpha C57BL/6J mouse assessed as increase in plasma insulin concentration at 25 mg/kg, po measured after 8 hrs by ELISA; assay type: functional, organism-based; outline: as §6
[22] = Cmax in C57BL/6J mouse plasma at 25 mg/kg, po administered as single dose by mass spectrometry based UHPLC analysis; assay type: ADME, organism-based; design: route oral, dose 25 mg/kg; outline: as §4

Sequence of PI3-kinase p110-alpha/p85-alpha (P27986 whole entry, the tested form may be a part): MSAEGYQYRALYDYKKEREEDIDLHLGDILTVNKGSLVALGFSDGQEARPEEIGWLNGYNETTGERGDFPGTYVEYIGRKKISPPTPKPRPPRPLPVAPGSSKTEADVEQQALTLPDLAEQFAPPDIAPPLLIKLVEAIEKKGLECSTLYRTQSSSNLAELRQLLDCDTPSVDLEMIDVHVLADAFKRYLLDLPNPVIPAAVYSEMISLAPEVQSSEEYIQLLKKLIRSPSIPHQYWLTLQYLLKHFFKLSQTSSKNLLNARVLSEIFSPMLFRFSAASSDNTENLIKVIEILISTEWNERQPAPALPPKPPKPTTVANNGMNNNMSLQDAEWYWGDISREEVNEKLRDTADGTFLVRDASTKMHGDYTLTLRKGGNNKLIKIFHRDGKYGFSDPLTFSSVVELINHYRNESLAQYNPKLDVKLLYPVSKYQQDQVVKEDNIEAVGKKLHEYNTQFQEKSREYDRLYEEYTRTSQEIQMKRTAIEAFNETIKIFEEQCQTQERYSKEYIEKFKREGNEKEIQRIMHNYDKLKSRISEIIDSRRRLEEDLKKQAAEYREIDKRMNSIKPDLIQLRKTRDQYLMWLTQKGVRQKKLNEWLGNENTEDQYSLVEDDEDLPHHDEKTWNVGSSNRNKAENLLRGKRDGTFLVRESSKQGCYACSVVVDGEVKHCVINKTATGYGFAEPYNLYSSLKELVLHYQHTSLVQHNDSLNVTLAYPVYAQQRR
Sequence of PI3-kinase p110-alpha/p85-alpha (P42336 whole entry, the tested form may be a part): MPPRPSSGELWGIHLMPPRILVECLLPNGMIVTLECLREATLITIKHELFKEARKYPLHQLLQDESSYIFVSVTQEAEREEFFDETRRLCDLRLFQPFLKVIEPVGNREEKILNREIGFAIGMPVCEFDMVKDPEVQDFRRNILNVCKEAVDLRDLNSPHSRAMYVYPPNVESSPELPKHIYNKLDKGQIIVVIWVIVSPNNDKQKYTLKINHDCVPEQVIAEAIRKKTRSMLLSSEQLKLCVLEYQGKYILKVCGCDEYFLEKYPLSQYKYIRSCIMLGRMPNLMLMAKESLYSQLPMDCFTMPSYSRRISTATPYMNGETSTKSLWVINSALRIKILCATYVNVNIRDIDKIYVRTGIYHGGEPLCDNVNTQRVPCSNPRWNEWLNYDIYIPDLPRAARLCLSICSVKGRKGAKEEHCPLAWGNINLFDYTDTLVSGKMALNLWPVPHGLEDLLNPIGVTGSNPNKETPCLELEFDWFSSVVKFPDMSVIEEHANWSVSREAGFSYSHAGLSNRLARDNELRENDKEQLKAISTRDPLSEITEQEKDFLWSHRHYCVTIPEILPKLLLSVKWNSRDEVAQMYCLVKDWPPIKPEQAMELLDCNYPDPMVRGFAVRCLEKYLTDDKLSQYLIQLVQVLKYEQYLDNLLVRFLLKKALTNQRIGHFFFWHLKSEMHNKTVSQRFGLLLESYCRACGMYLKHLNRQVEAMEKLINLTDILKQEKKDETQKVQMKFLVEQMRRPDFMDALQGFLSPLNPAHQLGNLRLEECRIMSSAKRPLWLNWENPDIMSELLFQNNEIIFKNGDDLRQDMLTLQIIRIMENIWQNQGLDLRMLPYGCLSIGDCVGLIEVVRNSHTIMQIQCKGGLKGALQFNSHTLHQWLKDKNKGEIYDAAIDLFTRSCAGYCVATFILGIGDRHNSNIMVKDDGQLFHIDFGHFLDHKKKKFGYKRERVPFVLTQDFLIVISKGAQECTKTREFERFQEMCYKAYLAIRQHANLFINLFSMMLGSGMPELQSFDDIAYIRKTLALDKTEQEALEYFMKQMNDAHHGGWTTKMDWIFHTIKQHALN

Structure (SMILES) | IC50 [1] | IC50 [2] | Ki [3] | Ki [4] | other results
C[C@@H]1CN(c2nc(-c3cnc(N)cc3C(F)F)nc(N3CCOC[C@H]3C)n2)C[C@H](C)O1 | 561 nM | 1340 nM | > 1000 nM | 42 nM | 
C[C@@H]1COCCN1c1nc(-c2cnc(N)cc2C(F)F)nc(N2CCOCC23CCC3)n1 | 192 nM | 271 nM | 404 nM | 11 nM | 
CCOc1ccc2ccc(=O)oc2c1 |  |  |  |  | half-life at 5 µM [5]: 14 min; half-life at 5 µM [6]: 21 min; half-life at 5 µM [7]: 55 min; half-life at 5 µM [8]: 31 min
C[C@@H]1COCCN1c1nc(-c2cnc(N)cn2)nc2c1C[C@@H]1COCCN21 |  |  |  |  | AUC(0-t) at 8 h [10]: > 5500 ng·h/mL; AUC [11]: < 110 ng·h/g
CNC(=O)c1cccc(-c2ccc3c(N4CCOC[C@@H]4C)nc(N4CCOC[C@@H]4C)nc3n2)c1 [VISTUSERTIB] |  |  |  |  | half-life [12]: 516 min; Tmax [13]: 30 min; Tmax [14]: 30 min; half-life [15]: 450 min; AUC(0-t) at 8 h [16]: 33700 ng·h/mL; Cmax [17]: 286 ng/mL; CL/F [18]: 11 mL/min/kg; AUC(0-t) at 8 h [19]: 1340 ng·h/mL; inhibition (Mus musculus [20]): inactive; inhibition (Mus musculus [21]): inactive; Cmax [22]: 7190 ng/mL
C[C@@H]1COCCN1c1nc(-c2cnc(N)cc2C(F)F)nc(N2C3COCC2C3)n1 | 407 nM | 1560 nM | > 1000 nM | 73 nM | 

Second part, led by results:

IC50 [1] | IC50 [2] | Ki [3] | Ki [4] | Structure (SMILES) | other results
471 nM | 524 nM | > 1000 nM | 28 nM | C[C@@H]1COCCN1c1nc(-c2cnc(N)cc2C(F)F)nc(N2CCOC[C@@H]2CO)n1 | 
> 1000 nM | 1480 nM | > 1000 nM | 50 nM | C[C@@H]1COCCN1c1nc(-c2cnc(N)cc2C(F)F)nc(N2CCOC[C@H]2CO)n1 | 
426 nM | 956 nM | > 1000 nM | 23 nM | COC[C@@H]1COCCN1c1nc(-c2cnc(N)cc2C(F)F)nc(N2CCOC[C@H]2C)n1 | 
136 nM | 200 nM | 233 nM | 6.4 nM | C[C@@H]1COCCN1c1nc(-c2cnc(N)cc2C(F)F)nc(N2[C@@H](C)COC[C@@H]2C)n1 | 
261 nM | 436 nM | 469 nM | 14 nM | C[C@@H]1COCCN1c1nc(-c2cnc(N)cc2C(F)F)nc(N2CCOC[C@H]2C)n1 | 
137 nM | 173 nM | 33 nM | 11 nM | C[C@@H]1COCCN1c1nc(-c2cnc(N)cc2C(F)F)nc(N2CCOC[C@@H]2C)n1 | Activity [9]: Not Active
238 nM | 231 nM | 65 nM | 18 nM | CC[C@@H]1COCCN1c1nc(-c2cnc(N)cc2C(F)F)nc(N2CCOC[C@H]2C)n1 | 
392 nM | 506 nM | > 1000 nM | 25 nM | C[C@@H]1COCCN1c1nc(-c2cnc(N)cc2C(F)F)nc(N2[C@H](C)COC[C@H]2C)n1 | 
 |  | 19 nM | 8 nM | C[C@@H]1COCCN1c1nc(-c2cnc(N)cc2C(F)F)nc(N2CCOCC2)n1 | Activity [9]: Not Active
241 nM | 248 nM | 63 nM | 67 nM | CC[C@H]1COCCN1c1nc(-c2cnc(N)cc2C(F)F)nc(N2CCOC[C@H]2C)n1 | 
